Source: PubChem BioAssay
PREPL inhibitor: inhibitors of human prolyl oligopeptidase-like enzyme PREPL; Q4J6C6; recombinant PREPL, fluorescence polarization activity-based probe; inhibition, % at 5.96 µM; hit rate 0.68% among 320,000; in the data active means inhibition above about 43%;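 further: 0% = enzyme with DMSO and 100% = wells lacking enzyme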
Target sequence (Q4J6C6 whole entry, looked up): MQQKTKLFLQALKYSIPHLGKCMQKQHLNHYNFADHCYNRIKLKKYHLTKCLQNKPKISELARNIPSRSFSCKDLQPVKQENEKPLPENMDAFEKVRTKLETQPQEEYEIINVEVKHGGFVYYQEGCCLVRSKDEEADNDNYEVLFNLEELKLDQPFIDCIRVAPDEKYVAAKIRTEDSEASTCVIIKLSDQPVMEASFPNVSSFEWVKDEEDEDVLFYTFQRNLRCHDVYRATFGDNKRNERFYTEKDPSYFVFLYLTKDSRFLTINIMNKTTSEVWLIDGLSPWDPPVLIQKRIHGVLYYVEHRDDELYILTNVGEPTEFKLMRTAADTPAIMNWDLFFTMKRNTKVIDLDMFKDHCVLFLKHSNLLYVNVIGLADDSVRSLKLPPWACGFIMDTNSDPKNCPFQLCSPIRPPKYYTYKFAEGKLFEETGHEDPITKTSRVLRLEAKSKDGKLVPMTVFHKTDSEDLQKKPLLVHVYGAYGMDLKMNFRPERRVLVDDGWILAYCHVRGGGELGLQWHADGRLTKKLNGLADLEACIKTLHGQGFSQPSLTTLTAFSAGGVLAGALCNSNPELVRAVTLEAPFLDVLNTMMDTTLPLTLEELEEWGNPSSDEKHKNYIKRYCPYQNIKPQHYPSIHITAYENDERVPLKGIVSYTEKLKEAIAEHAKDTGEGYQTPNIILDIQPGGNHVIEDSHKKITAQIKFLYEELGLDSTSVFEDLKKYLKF
CSC inhib: cancer stem cell inhibition. cancer stem cell-like cells viability, luminescence. inhibition, % at 7.5 µM. hit rate 1.1% among 300,000. AID 2717; in the data active means inhibition above about 75%; tested in HMLE shEcad cells
T cruzi repl: T. cruzi replication inhibition; T. cruzi beta-gal in NIH3T3, luminescence, 90 h; inhibition, % (no concentration beside the values); hit rate 1.4% among 300,000;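 active means mean inhibition across valid replicates above about 55%, limit read from the data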;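 further: signal also drops with host cell toxicity which is not excluded here; 0% = plate median of DMSO wells and 100% = zero luminescence signal; higher percent means less beta-gal luminescence so fewer parasites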
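System: NIH/3T3 fibroblasts plus reporter T. cruzi. Medium: DMEM plus 2% FBS. Probe or stimulus: 5000 reporter trypomastigotes per well. Compound: single 50 nL compound addition per well in DMSO. Incubation: co-culture of at least 90 h after 3 h attachment. Detection: GalScreen β-gal luminescence, detergent lysis, 60 min. Evaluation: parasite load inhibition, %.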
CHOP inhibitor: CHOP inhibition in unfolded protein response; CHO-K1 CHOP-promoter luciferase, tunicamycin-induced, 15-18 h; inhibition, % at 10 µM; hit rate 3.8% among 220,000; AID 2732;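 active means compounds that reduced the stress-induced luciferase reporter signal by more than about 70% of percent inhibition, limit read from the data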;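 further: 0% = tunicamycin plus vehicle and 100% = wells without tunicamycin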
Beta cell apopt: beta cell apoptosis inhibition | AID 435005 | protection from apoptosis, % (concentration not given with the values) | INS-1E cytokine-induced death, ATP luminescence, 48 h; percent of positive-control rescue, neutral wells zero | hit rate 0.8% among 300,000;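 active means Every replicate reaches about 75%, or at least half do and their mean reaches it too, limit read from the data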;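 further: 0% = cytokine-treated negative control wells and 100% = positive control rescue; higher means more ATP so stronger rescue from cytokine killing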
GRIN3A LBD mod: modulators (binders) of human NR3A ligand-binding domain; NR3A LBD differential scanning fluorimetry, Tm shift; 0% = protein alone, 100% = glycine-bound protein; Tm shift relative to glycine control, % at 25 µM; hit rate 2.5% among 340,000;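 active means melting temperature shift of at least 10% of the positive control shift, at one fixed dose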
An asterisk follows results filed as active; nt = no result shown. Rows were chosen to be rich in hits. Some 6.7% of all compounds tested hit in one or more screens of this group.

SMILES	PREPL inhibitor	CSC inhib	T cruzi repl	CHOP inhibitor	Beta cell apopt	GRIN3A LBD mod
O=C(O)c1ccc(N=N/C(=N\Nc2ccc(C(=O)O)cc2)c2ccccc2)cc1	0	15	-3	nt	19	23*
CCOC(=O)c1[nH]c(C)c(C(=O)/C=C/c2ccc(C(=O)O)cc2)c1C	-1	-6	-4	nt	-37	0
Cn1cc([N+](=O)[O-])c(C(=O)Nc2ccc(-c3nc4ccccc4[nH]3)cc2)n1	-2	30	-17	-43	-6	19*
COc1cc(/C=C/C(=O)c2ccc(NS(=O)(=O)c3ccc(C)cc3)cc2)cc(OC)c1O	13	80*	-19	-198	-19	11*
COC(=O)c1ccc(NC(=O)C(=O)N2CCN(C(=S)NCCc3ccccc3)CC2)cc1	-4	0	1	37	0	15*
CCOc1ccc(C(=O)Nc2ccc(S(=O)(=O)N3CCN(C)CC3)cc2)cc1	5	-20	-1	nt	-3	1
CC1=C(Nc2ccc(C(=O)O)cc2)C(=O)c2ccccc2C1=O	6	19	-13	nt	-18	-2
O=C1C(Cl)=C(NCCc2ccccc2)C(=O)c2ccccc21	nt	nt	nt	nt	nt	-4
Cc1ccccc1N=C(NO)c1nonc1N	3	-3	-14	12	-9	-2
CS(=O)(=O)c1ccc2sc(NC(=O)c3cc4ccccc4o3)nc2c1	7	-11	-15	-28	10	11*
COc1ccc(C2C(C(=O)O)c3ccccc3C(=O)N2Cc2ccco2)cc1 (stereo unspecified)	4	8	8	8	0	1
Cc1ccc2c(c1)N(CC(=O)N1CCCCC1C)C(=O)CO2 (stereo unspecified)	-3	nt	-3	nt	5	-1
CC(C)(C)CC(=O)NC(=S)NCCc1ccccc1	9	-8	31	70*	7	3
CCOc1ccc(CCNC(=O)COC(=O)c2c(C)nn(-c3ccccc3)c2C)cc1OCC	2	-5	21	nt	-1	-1
O=C(Nc1ccc2c(c1)Cc1ccccc1-2)c1ccncc1	2	10	3	-20	2	18*
COc1ccc(C(=O)NCc2ccc(F)cc2)cc1S(=O)(=O)N1CCCC1	nt	nt	nt	nt	nt	-1
CC(/C=N\NC(=O)CN1CCN(S(=O)(=O)c2ccc(C)cc2)CC1)=C\c1ccccc1	9	-4	-7	33	-3	-12
COc1ccccc1-n1nc(C)cc1N	0	2	3	16	-3	2
COc1ccc(C2C(C#N)=C(C)NC(C)=C2C(=O)OC(C)C)c(OC)c1 (stereo unspecified)	-3	-12	13	-12	1	0
COc1ccc(Nc2cc(Nc3ccc(OC)cc3)ncn2)cc1	-3	-2	0	nt	0	16*
O=C(N/N=C/c1ccc(-c2cccc(C(F)(F)F)c2)o1)c1cccc(F)c1	2	58	69*	26	5	11*
CCCCCCC(=O)Nc1ccc(Cl)cn1	-5	-6	14	-10	0	-8
COc1ccccc1C1CC(c2ccco2)=NN1S(C)(=O)=O (stereo unspecified)	3	-7	-7	16	-6	-1
Cc1nn(Cc2ccc(F)cc2)c2sc(C(=O)Nc3nccs3)cc12	-12	37	14	93*	11	-21
CCN(CC)S(=O)(=O)c1ccc(OC)c(NC(=O)c2ccc(=O)[nH]c2)c1	-7	-14	-4	4	1	0
Cc1ccc(C)c(S(=O)(=O)NCc2ccncc2)c1	2	10	1	6	9	1
O=C(Nc1ccc(S(=O)(=O)Nc2cnc3ccccc3n2)cc1)c1ccc(Cl)c([N+](=O)[O-])c1	7	-2	-8	nt	-2	24*
CCN(CC)c1nc(OCCNC(=O)Nc2ccccc2)nc(N(CC)CC)n1	16	34	34	90*	1	-21
COc1cc(OC)c(C#N)c(S(=O)(=O)Cc2ccccc2)c1	4	3	13	19	-3	12*
COc1cccc(Cn2nnc(C(=O)Nc3cc(Cl)ccc3OC)c2N)c1	-17	79*	-6	53	-5	1
